In ChEMBL document CHEMBL3856258, “Phosphonate-based irreversible inhibitors of human γ-glutamyl transpeptidase (GGT). GGsTop is a non-toxic and highly selective inhibitor with critical electrostatic interaction with an active-site residue Lys562 for enhanced inhibitory activity” (Bioorg Med Chem, 2016):

Experiments:
[1] = tested on: Salmonella typhimurium; test: Genotoxicity in Salmonella typhimurium TA100 assessed as number of revertant colonies per plate at 61.7 ug/plate after 20 mins in absence of S9 fraction by Ames test (reference value: 123); type: toxicity, organism-based; conditions: salmonella enterica subsp. enterica serovar typhimurium
[2] = tested on: Salmonella typhimurium; test: Genotoxicity in Salmonella typhimurium TA100 assessed as number of revertant colonies per plate at 1667 ug/plate after 20 mins in absence of S9 fraction by Ames test (reference value: 123); type: toxicity, organism-based; conditions: salmonella enterica subsp. enterica serovar typhimurium
[3] = tested on: Salmonella typhimurium; test: Genotoxicity in Salmonella typhimurium TA1535 assessed as number of revertant colonies per plate at 5000 ug/plate after 20 mins in absence of S9 fraction by Ames test (reference value: 15); type: toxicity, organism-based; conditions: salmonella enterica subsp. enterica serovar typhimurium
[4] = tested on: Escherichia coli; test: Genotoxicity in Escherichia coli WP2uvrA assessed as number of revertant colonies per plate at 185 ug/plate after 20 mins in absence of S9 fraction by Ames test (reference value: 24); type: toxicity; conditions: s9, 20 min
[5] = tested on: Salmonella typhimurium; test: Genotoxicity in Salmonella typhimurium TA1537 assessed as number of revertant colonies per plate at 20.6 ug/plate after 20 mins in absence of S9 fraction by Ames test (reference value: 9); type: toxicity, organism-based; conditions: salmonella enterica subsp. enterica serovar typhimurium
[6] = tested on: Salmonella typhimurium; test: Genotoxicity in Salmonella typhimurium TA1537 assessed as number of revertant colonies per plate at 61.7 ug/plate after 20 mins in absence of S9 fraction by Ames test (reference value: 9); type: toxicity, organism-based; conditions: salmonella enterica subsp. enterica serovar typhimurium
[7] = tested on: Salmonella typhimurium; test: Genotoxicity in Salmonella typhimurium TA1537 assessed as number of revertant colonies per plate at 185 ug/plate after 20 mins in absence of S9 fraction by Ames test (reference value: 9); type: toxicity, organism-based; conditions: salmonella enterica subsp. enterica serovar typhimurium
[8] = tested on: Salmonella typhimurium; test: Genotoxicity in Salmonella typhimurium TA1537 assessed as number of revertant colonies per plate at 556 ug/plate after 20 mins in absence of S9 fraction by Ames test (reference value: 9); type: toxicity, organism-based; conditions: salmonella enterica subsp. enterica serovar typhimurium
[9] = tested on: Salmonella typhimurium; test: Genotoxicity in Salmonella typhimurium TA1537 assessed as number of revertant colonies per plate at 5000 ug/plate after 20 mins in absence of S9 fraction by Ames test (reference value: 9); type: toxicity, organism-based; conditions: salmonella enterica subsp. enterica serovar typhimurium
[10] = tested on: Salmonella typhimurium; test: Genotoxicity in Salmonella typhimurium TA100 assessed as number of revertant colonies per plate at 185 ug/plate after 20 mins in presence of S9 fraction by Ames test (reference value: 142); type: toxicity, organism-based; conditions: salmonella enterica subsp. enterica serovar typhimurium
[11] = tested on: Salmonella typhimurium; test: Genotoxicity in Salmonella typhimurium TA100 assessed as number of revertant colonies per plate at 556 ug/plate after 20 mins in presence of S9 fraction by Ames test (reference value: 142); type: toxicity, organism-based; conditions: salmonella enterica subsp. enterica serovar typhimurium
[12] = tested on: Salmonella typhimurium; test: Genotoxicity in Salmonella typhimurium TA98 assessed as number of revertant colonies per plate at 185 ug/plate after 20 mins in presence of S9 fraction by Ames test (reference value: 26); type: toxicity, organism-based; conditions: salmonella enterica subsp. enterica serovar typhimurium
[13] = tested on: Salmonella typhimurium; test: Genotoxicity in Salmonella typhimurium TA98 assessed as number of revertant colonies per plate at 556 ug/plate after 20 mins in presence of S9 fraction by Ames test (reference value: 26); type: toxicity, organism-based; conditions: salmonella enterica subsp. enterica serovar typhimurium
[14] = Cytotoxicity against CHL cells assessed as growth rate at 2.16 ug/ml preincubated for 6 hrs followed by 18 hrs incubation in fresh medium in absence of S9 fraction by MTT assay relative to control; type: toxicity, cell-based, Cricetulus griseus; conditions: chinese hamster, read-out: Activity
[15] = Cytotoxicity against CHL cells assessed as growth rate at 13.5 ug/ml preincubated for 6 hrs followed by 18 hrs incubation in fresh medium in absence of S9 fraction by MTT assay relative to control; type: toxicity, cell-based, Cricetulus griseus; conditions: chinese hamster, read-out: Activity
[16] = Cytotoxicity against CHL cells assessed as growth rate at 13.5 ug/ml preincubated for 6 hrs followed by 18 hrs incubation in fresh medium in presence of S9 fraction by MTT assay relative to control; type: toxicity, cell-based, Cricetulus griseus; conditions: chinese hamster, read-out: Activity
[17] = Cytotoxicity against CHL cells assessed as growth rate at 33.8 ug/ml preincubated for 6 hrs followed by 18 hrs incubation in fresh medium in presence of S9 fraction by MTT assay relative to control; type: toxicity, cell-based, Cricetulus griseus; conditions: chinese hamster, read-out: Activity
[18] = Cytotoxicity against CHL cells assessed as growth rate at 211 ug/ml preincubated for 6 hrs followed by 18 hrs incubation in fresh medium in presence of S9 fraction by MTT assay relative to control; type: toxicity, cell-based, Cricetulus griseus; conditions: chinese hamster, read-out: Activity
[19] = Cytotoxicity against CHL cells assessed as growth rate at 3300 ug/ml preincubated for 6 hrs followed by 18 hrs incubation in fresh medium in presence of S9 fraction by MTT assay relative to control; type: toxicity, cell-based, Cricetulus griseus; conditions: chinese hamster, read-out: Activity
[20] = Cytotoxicity against CHL cells assessed as growth rate at 2.16 ug/ml after 24 hrs in absence of S9 fraction by MTT assay relative to control; type: toxicity, cell-based, Cricetulus griseus; conditions: chinese hamster, read-out: Activity
[21] = Cytotoxicity against CHL cells assessed as growth rate at 528 ug/ml after 24 hrs in absence of S9 fraction by MTT assay relative to control; type: toxicity, cell-based, Cricetulus griseus; conditions: chinese hamster, read-out: Activity
[22] = Cytotoxicity against CHL cells assessed as structural aberrations at 3300 ug/ml preincubated for 6 hrs followed by 18 hrs incubation in fresh medium in absence of S9 fraction by Giemsa-staining-based microscopic analysis; type: toxicity, cell-based, Cricetulus griseus; conditions: chinese hamster
[23] = Cytotoxicity against CHL cells assessed as chromatid gap at 3300 ug/ml preincubated for 6 hrs followed by 18 hrs incubation in fresh medium in absence of S9 fraction by Giemsa-staining-based microscopic analysis; type: toxicity, cell-based, Cricetulus griseus; conditions: chinese hamster
[24] = Cytotoxicity against CHL cells assessed as structural aberrations at 1650 ug/ml preincubated for 6 hrs followed by 18 hrs incubation in fresh medium in presence of S9 fraction by Giemsa-staining-based microscopic analysis; type: toxicity, cell-based, Cricetulus griseus; conditions: chinese hamster
[25] = Cytotoxicity against CHL cells assessed as chromatid gap at 825 ug/ml preincubated for 6 hrs followed by 18 hrs incubation in fresh medium in presence of S9 fraction by Giemsa-staining-based microscopic analysis; type: toxicity, cell-based, Cricetulus griseus; conditions: chinese hamster
[26] = Cytotoxicity against human CCD-1059SK cells assessed as reduction in cell viability up to 1 mM after 24 hrs by neutral red method; type: toxicity, cell-based
Procedure, shortened: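 CCD-1059SK skin fibroblasts, passages 10–20, grown in DMEM with 10% FBS at 37 °C under 5% CO2. Pre-incubated 24 h after plating, then exposed 24 h to 0, 10, 100 or 1000 µM, diluted into medium from distilled water. Viability read by Neutral Red assay.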

[27] = species on record: Rattus norvegicus; test: Cytotoxicity against Wistar rat […] assessed as morphological change up to 1 mM after 24 hrs by inverted microscopic analysis; type: toxicity
Procedure, shortened: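 Hepatic stellate cells isolated from male Wistar rats (300–350 g), identified by star-like shape and vitamin A autofluorescence, purity >95%. Plated at 5 × 10^5 cells/ml in DMEM with 10% FBS for 2 days, then kept serum-free 24 h at 37 °C. Exposed 24 h to 0, 10, 100 or 1000 µM in DMEM. Morphology checked by inverted microscopy.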

[28] = Cytotoxicity against CHL cells assessed as number of cells with numerical aberrations at 825 ug/ml preincubated for 6 hrs followed by 18 hrs incubation in fresh medium in absence of S9 fraction by Giemsa-staining-based microscopic analysis relative to control; type: toxicity, cell-based, Cricetulus griseus; conditions: chinese hamster
[29] = Cytotoxicity against CHL cells assessed as number of cells with numerical aberrations at 3300 ug/ml preincubated for 6 hrs followed by 18 hrs incubation in fresh medium in absence of S9 fraction by Giemsa-staining-based microscopic analysis relative to control; type: toxicity, cell-based, Cricetulus griseus; conditions: chinese hamster
[30] = Cytotoxicity against CHL cells assessed as number of cells with numerical aberrations at 3300 ug/ml after 24 hrs by Giemsa staining-based microscopic analysis relative to control; type: toxicity, cell-based, Cricetulus griseus; conditions: chinese hamster

## COP(=O)(CCC(N)C(=O)O)Oc1cccc(CC(=O)O)c1 (stereo not given)
[1]
  Activity: 148
[2]
  Activity: 131
[3]
  Activity: 13
[4]
  Activity: 23
[5]
  Activity: 9
[6]
  Activity: 12
[7]
  Activity: 12
[8]
  Activity: 11
[9]
  Activity: 9
[10]
  Activity: 147
[11]
  Activity: 129
[12]
  Activity: 34
[13]
  Activity: 28
[14]
  viability at 18 h, 2.16 ug/ml: 103%
[15]
  viability at 18 h, 13.5 ug/ml: 100%
[16]
  viability at 18 h, 13.5 ug/ml: 103%
[17]
  viability at 18 h, 33.8 ug/ml: 101%
[18]
  viability at 18 h, 211 ug/ml: 98.8%
[19]
  viability at 18 h, 3300 ug/ml: 96.8%
[20]
  viability at 24 h, 2.16 ug/ml: 98%
[21]
  viability at 24 h, 528 ug/ml: 96%
[22]
  Activity: 1%
[23]
  Activity: 0%
[24]
  Activity: 1%
[25]
  Activity: 0%
[26]
  Activity: Non-Toxic
[27]
  Activity: Non-Toxic
[28]
  Activity: 0%
[29]
  Activity: 0%
[30]
  Activity: 0%
